Assay results: ChEMBL document CHEMBL1143003, “Novel tricyclic compounds having acetylene groups at C-8a and cyano enones in rings A and C: highly potent anti-inflammatory and cytoprotective agents” (J Med Chem, 2007)
pIC50: −log10 of the molar value. Calls of active or inactive are those of the source. The calls are words filed in the database; no cut-off is given here.

Legend:
RAW = assay: Inhibition of interferon gamma-stimulated NO production in RAW 264.7 cells after 24 hrs; assay type: functional, cell-based, Mus musculus
[1] = molecular target: T1, Heme oxygenase 1 (Mus musculus) (UniProt P14901); assay: Induction of HO1 in CD1 mouse stomach at 1 umol, po after 6 hrs; assay type: organism-based
T1 sequence (whole entry): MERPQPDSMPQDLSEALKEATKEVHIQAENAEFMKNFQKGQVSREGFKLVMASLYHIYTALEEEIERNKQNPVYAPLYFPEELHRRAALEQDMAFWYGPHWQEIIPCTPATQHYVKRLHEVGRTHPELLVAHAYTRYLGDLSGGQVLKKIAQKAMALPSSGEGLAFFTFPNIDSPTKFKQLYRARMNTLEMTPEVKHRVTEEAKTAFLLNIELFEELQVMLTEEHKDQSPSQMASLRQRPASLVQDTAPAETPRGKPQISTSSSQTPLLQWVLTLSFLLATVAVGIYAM
Outline: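 Male CD-1 mice, three per group, were each gavaged with a single 1 μmol dose. HO-1 induction was then assessed in the stomach.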

[2] = molecular target: T1, Heme oxygenase 1 (Mus musculus); assay: Induction of HO1 in CD1 mouse liver at 1 umol, po after 6 hrs; assay type: organism-based
Outline: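 Compound given orally at 1 μmol. Livers were collected 6 h later, and HO-1 protein was measured by Western blot.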

SMILES: C[C@@H]1C[C@H]2[C@@H]3CCC4=CC(=O)C=C[C@]4(C)[C@@]3(F)[C@@H](O)C[C@]2(C)[C@@]1(O)C(=O)CO [DEXAMETHASONE]
- pIC50 (RAW; Mus musculus, RAW, 24 h): 7.70

SMILES: CC#C[C@]12C=C(C#N)C(=O)C=C1[C@@]1(C)C=C(C#N)C(=O)C(C)(C)[C@@H]1CC2 (racemic)
- pIC50 (RAW; Mus musculus, RAW, 24 h): 8.30

SMILES: C#C[C@@]12C=C(C#N)C(=O)C=C1[C@]1(C)C=C(C#N)C(=O)C(C)(C)C1CC2 (some centres undefined)
- pIC50 (RAW; Mus musculus, RAW, 24 h): 9.00

SMILES: CC1(C)CC[C@]2(C#N)CC[C@]3(C)C(C(=O)C=C4[C@@]5(C)C=C(C#N)C(=O)C(C)(C)[C@@H]5CC[C@]43C)C2C1 (some centres undefined) [CDDO-CN]
- pIC50 (RAW; Mus musculus, RAW, 24 h): 9.00

SMILES: CC1(C)CC[C@]2(C(=O)n3ccnc3)CC[C@]3(C)[C@H](C(=O)C=C4[C@@]5(C)C=C(C#N)C(=O)C(C)(C)[C@@H]5CC[C@]43C)[C@@H]2C1
- Activity [1]: Active
- pIC50 (RAW; Mus musculus, RAW, 24 h): 9.00
- Activity [2]: Active

SMILES: CC1(C)C(=O)C(C#N)=C[C@]2(C)C3=CC(=O)C(C#N)=CC3(C#C[Si](C)(C)C)CC[C@@H]12 (mixture of isomers)
- pIC50 (RAW; Mus musculus, RAW, 24 h): 8.52

SMILES: C#C[C@]12C=C(C#N)C(=O)C=C1[C@@]1(C)C=C(C#N)C(=O)C(C)(C)[C@@H]1CC2 (racemic) [listing 1 of 2 here]
- Activity [1]: Active
- Activity [2]: Active

SMILES: CC[C@]12C=C(C#N)C(=O)C=C1[C@@]1(C)C=C(C#N)C(=O)C(C)(C)[C@@H]1CC2 (racemic)
- pIC50 (RAW; Mus musculus, RAW, 24 h): 8.00

SMILES: CC1(C)C(=O)C(C#N)=C[C@]2(C)C3=CC(=O)C(C#N)=C[C@]3(C#CC#N)CC[C@@H]12 (racemic)
- pIC50 (RAW; Mus musculus, RAW, 24 h): 8.40

SMILES: C#C[C@]12C=C(C#N)C(=O)C=C1[C@@]1(C)C=C(C#N)C(=O)C(C)(C)[C@@H]1CC2 (racemic) [listing 2 of 2 here]
- pIC50 (RAW; raw): 9.00

SMILES: C#C[C@]12C=C(C#N)C(=O)C=C1[C@@]1(C)C=C(C#N)C(=O)C(C)(C)[C@@H]1CC2
- pIC50 (RAW; raw): 8.52

SMILES: CC1(C)C(=O)C(C#N)=C[C@]2(C)C3=CC(=O)C(C#N)=C[C@]3(C#C[Si](C)(C)C)CC[C@@H]12
- pIC50 (RAW; Mus musculus, RAW, 24 h): 8.52

SMILES: CC1(C)C(=O)C(C#N)=C[C@@]2(C)C3=CC(=O)C(C#N)=C[C@@]3(C#C[Si](C)(C)C)CCC12 (some centres undefined)
- pIC50 (RAW; Mus musculus, RAW, 24 h): 8.70

SMILES: C=C[C@]12C=C(C#N)C(=O)C=C1[C@@]1(C)C=C(C#N)C(=O)C(C)(C)[C@@H]1CC2 (racemic)
- pIC50 (RAW; Mus musculus, RAW, 24 h): 8.00

SMILES: CC1(C)C(=O)C(C#N)=C[C@]2(C)C3=CC(=O)C(C#N)=C[C@]3(C)CC[C@@H]12
- Activity [1]: Active
- pIC50 (RAW; Mus musculus, RAW, 24 h): 7.52
- Activity [2]: Active

SMILES: CC1(C)CC[C@]2(C(=O)O)CC[C@]3(C)[C@H](C(=O)C=C4[C@@]5(C)C=C(C#N)C(=O)C(C)(C)[C@@H]5CC[C@]43C)[C@@H]2C1 [BARDOXOLONE]
- Activity [1]: Active
- pIC50 (RAW; Mus musculus, RAW, 24 h): 7.70
- Activity [2]: Active

SMILES: CCC#C[C@]12C=C(C#N)C(=O)C=C1[C@@]1(C)C=C(C#N)C(=O)C(C)(C)[C@@H]1CC2 (racemic)
- pIC50 (RAW; Mus musculus, RAW, 24 h): 7.70
